Laboratory results published in ChEMBL document CHEMBL1649117, “GRL-02031, a novel nonpeptidic protease inhibitor (PI) containing a stereochemically defined fused cyclopentanyltetrahydrofuran potent against multi-PI-resistant human immunodeficiency virus type 1 in vitro” (Antimicrob Agents Chemother, 2009).

Key:
[1] = system: Human immunodeficiency virus 1; experiment: Ratio of EC50 for HIV1 NL4-3 harboring M46I mutation in protease encoding region infected in human […] cells to EC50 for HIV1 NL4-3 infected in human MT4 cells; type: functional
[2] = system: Human immunodeficiency virus 1; experiment: Antiviral activity against HIV1 NL4-3 harboring M46I mutation in protease encoding region infected in human […] cells assessed as inhibition of p24 Gag protein production by ELISA; type: functional, organism-based; conditions: Human immunodeficiency virus 1, NL4-3
How it was run: (§1)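 Protease PCR fragments (ApaI/SmaI) were cloned into pHIV-1NLSma, and virions were harvested from transfected 293T cells over 48 h. MT-4 target cells (10^5/ml) were infected with 100 TCID50s, with or without drug, at 37°C. Day-7 supernatant p24 Gag was read by chemiluminescent enzyme immunoassay.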

[3] = system: Human immunodeficiency virus 1; experiment: Ratio of EC50 for amprenavir to compound against HIV1 NL4-3 harboring L10F mutation in protease encoding region infected in human […] cells; type: functional
[4] = system: Human immunodeficiency virus 1; experiment: Ratio of EC50 for saquinavir to compound against HIV1 NL4-3 harboring L90M mutation in protease encoding region infected in human […] cells; type: functional
[5] = system: Human immunodeficiency virus 1; experiment: Antiviral activity against HIV1 NL4-3 harboring G48V mutation in protease encoding region infected in human […] cells assessed as inhibition of p24 Gag protein production by ELISA; type: functional, organism-based; conditions: Human immunodeficiency virus 1, NL4-3; how it was run: as §1
[6] = system: Human immunodeficiency virus 1; experiment: Ratio of EC50 for HIV1 NL4-3 harboring I50V mutation in protease encoding region infected in human […] cells to EC50 for HIV1 NL4-3 infected in human MT4 cells; type: functional
[7] = system: Human immunodeficiency virus 1; experiment: Ratio of EC50 for ritonavir to compound against HIV1 NL4-3 harboring V82I/I85V mutation in protease encoding region infected in human […] cells; type: functional
[8] = system: Human immunodeficiency virus 1; experiment: Ratio of EC50 for amprenavir to compound against HIV1 NL4-3 harboring Q58E mutation in protease encoding region infected in human […] cells; type: functional
[9] = system: Human immunodeficiency virus 1; experiment: Antiviral activity against HIV1 NL4-3 harboring I84V/I85V mutation in protease encoding region infected in human […] cells assessed as inhibition of p24 Gag protein production by ELISA; type: functional, organism-based; conditions: Human immunodeficiency virus 1, NL4-3; how it was run: as §1
[10] = system: Human immunodeficiency virus 1; experiment: Ratio of EC50 for HIV1 NL4-3 harboring L10F/I47V/V82I/I85V mutation in protease encoding region infected in human […] cells to EC50 for HIV1 NL4-3 infected in human MT4 cells; type: functional
[11] = system: Human immunodeficiency virus 1; experiment: Ratio of EC50 for ritonavir to compound against HIV1 NL4-3 harboring I84V/I85V mutation in protease encoding region infected in human […] cells; type: functional
[12] = system: Human immunodeficiency virus 1; experiment: Antiviral activity against HIV1 subtype E 92TH019 infected in human PHA-PBM cells after 7 days by MTT assay; type: functional, organism-based; conditions: Human immunodeficiency virus 1, subtype E 92TH019, PBMC, 168 h
[13] = system: Human immunodeficiency virus 1; experiment: Ratio of EC50 for HIV1 NL4-3 harboring L90M mutation in protease encoding region infected in human […] cells to EC50 for HIV1 NL4-3 infected in human MT4 cells; type: functional
[14] = system: Human immunodeficiency virus 1; experiment: Antiviral activity against HIV1 NL4-3 harboring L90M mutation in protease encoding region infected in human […] cells assessed as inhibition of p24 Gag protein production by ELISA; type: functional, organism-based; conditions: Human immunodeficiency virus 1, NL4-3; how it was run: as §1
[15] = system: Human immunodeficiency virus 1; experiment: Ratio of EC50 for amprenavir to compound against HIV1 NL4-3 harboring I50V mutation in protease encoding region infected in human […] cells; type: functional
[16] = system: Human immunodeficiency virus 1; experiment: Ratio of EC50 for nelfinavir to compound against HIV1 NL4-3 harboring D30N mutation in protease encoding region infected in human […] cells; type: functional
[17] = system: Human immunodeficiency virus 1; experiment: Antiviral activity against HIV1 Ba-L infected in human PHA-PBM cells after 7 days by MTT assay; type: functional, organism-based; conditions: Human immunodeficiency virus 1, Ba-L, PBMC, 168 h
[18] = system: Human immunodeficiency virus 1; experiment: Ratio of EC50 for HIV1 NL4-3 harboring L10F/M46I/I47V/V82I/I85V mutation in protease encoding region infected in human […] cells to EC50 for HIV1 NL4-3 infected in human MT4 cells; type: functional
[19] = system: Human immunodeficiency virus 1; experiment: Ratio of EC50 for HIV1 NL4-3 harboring I47V mutation in protease encoding region infected in human […] cells to EC50 for HIV1 NL4-3 infected in human MT4 cells; type: functional
[20] = system: Human immunodeficiency virus 1; experiment: Antiviral activity against HIV1 NL4-3 harboring I84V mutation in protease encoding region infected in human […] cells assessed as inhibition of p24 Gag protein production by ELISA; type: functional, organism-based; conditions: Human immunodeficiency virus 1, NL4-3; how it was run: as §1
[21] = system: Human immunodeficiency virus 1; experiment: Antiviral activity against HIV1 subtype A 92UG037 infected in human PHA-PBM cells after 7 days by MTT assay; type: functional, organism-based; conditions: Human immunodeficiency virus 1, subtype A 92UG037, PBMC, 168 h
[22] = system: Human immunodeficiency virus 1; experiment: Ratio of EC50 for HIV1 NL4-3 harboring M46I/I47V mutation in protease encoding region infected in human […] cells to EC50 for HIV1 NL4-3 infected in human MT4 cells; type: functional
[23] = system: Human immunodeficiency virus 1; experiment: Ratio of EC50 for HIV1 NL4-3 harboring L10F mutation in protease encoding region infected in human […] cells to EC50 for HIV1 NL4-3 infected in human MT4 cells; type: functional
[24] = system: Human immunodeficiency virus 1; experiment: Ratio of EC50 for HIV1 NL4-3 harboring V82I mutation in protease encoding region infected in human […] cells to EC50 for HIV1 NL4-3 infected in human MT4 cells; type: functional
[25] = system: Human immunodeficiency virus 1; experiment: Antiviral activity against HIV1 NL4-3 harboring L10F/I47V/V82I/I85V mutation in protease encoding region infected in human […] cells assessed as inhibition of p24 Gag protein production by ELISA; type: functional, organism-based; conditions: Human immunodeficiency virus 1, NL4-3; how it was run: as §1
[26] = system: Human immunodeficiency virus 1; experiment: Ratio of EC50 for ritonavir to compound against HIV1 NL4-3 harboring I85V mutation in protease encoding region infected in human […] cells; type: functional
[27] = system: Human immunodeficiency virus 1; experiment: Antiviral activity against HIV1 NL4-3 harboring L10F/M46I/I47V/V82I/I85V mutation in protease encoding region infected in human […] cells assessed as inhibition of p24 Gag protein production by ELISA; type: functional, organism-based; conditions: Human immunodeficiency virus 1, NL4-3; how it was run: as §1
[28] = system: Human immunodeficiency virus 1; experiment: Antiviral activity against HIV1 NL4-3 harboring I85V mutation in protease encoding region infected in human […] cells assessed as inhibition of p24 Gag protein production by ELISA; type: functional, organism-based; conditions: Human immunodeficiency virus 1, NL4-3; how it was run: as §1
[29] = system: Human immunodeficiency virus 1; experiment: Ratio of EC50 for HIV1 NL4-3 harboring I85V mutation in protease encoding region infected in human […] cells to EC50 for HIV1 NL4-3 infected in human MT4 cells; type: functional
[30] = system: Human immunodeficiency virus 1; experiment: Ratio of EC50 for amprenavir to compound against HIV1 NL4-3 harboring M46I/I47V mutation in protease encoding region infected in human […] cells; type: functional
[31] = system: Human immunodeficiency virus 1; experiment: Ratio of EC50 for ritonavir to compound against HIV1 NL4-3 harboring L10F/I47V/V82I/I85V mutation in protease encoding region infected in human […] cells; type: functional
[32] = system: Human immunodeficiency virus 1; experiment: Ratio of EC50 for ritonavir to compound against HIV1 NL4-3 harboring L33F mutation in protease encoding region infected in human […] cells; type: functional
[33] = system: Human immunodeficiency virus 1; experiment: Ratio of EC50 for saquinavir to compound against HIV1 NL4-3 harboring G48V mutation in protease encoding region infected in human […] cells; type: functional

For `COc1ccc(S(=O)(=O)N(C[C@@H]2CCC(=O)N2)C[C@@H](O)[C@H](Cc2ccccc2)NC(=O)O[C@@H]2C[C@@H]3CCO[C@@H]3C2)cc1`, which “Ratio EC50” value [1] is on record?
Its value is 1.2.

What about the EC50 [2] of the same compound?
Its EC50 is 28 nM.

What about the “Ratio EC50” value [3] of the same compound?
The value was 1.4.

What about the “Ratio EC50” value [4] of the same compound?
The value was 1.

And the EC50 [5]?
Its EC50 is 40 nM.

And the “Ratio EC50” value [6]?
Its value is 0.7.

What about the “Ratio EC50” value [7] of the same compound?
The value was 1.6.

What about the “Ratio EC50” value [8] of the same compound?
The value was 1.

What about the EC50 [9] of the same compound?
The EC50 was 97 nM.

What about the “Ratio EC50” value [10] of the same compound?
The value was 18.7.

What about the “Ratio EC50” value [11] of the same compound?
The value was 14.8.

What about the EC50 [12] of the same compound?
Its EC50 is 15 nM.

What about the “Ratio EC50” value [13] of the same compound?
Its value is 1.4.

And the EC50 [14]?
The EC50 was 32 nM.

And the “Ratio EC50” value [15]?
Its value is 1.2.

And the “Ratio EC50” value [16]?
Its value is 5.6.

What about the EC50 [17] of the same compound?
The EC50 was 15 nM.

What about the “Ratio EC50” value [18] of the same compound?
The value was >43.

And the “Ratio EC50” value [19]?
The value was 1.6.

And the EC50 [20]?
The EC50 was 30 nM.

And the EC50 [21]?
The EC50 was 15 nM.

What about the “Ratio EC50” value [22] of the same compound?
Its value is 3.2.

What about the “Ratio EC50” value [23] of the same compound?
The value was 1.6.

What about the “Ratio EC50” value [24] of the same compound?
Its value is 1.5.

And the EC50 [25]?
The EC50 was 430 nM.

And the “Ratio EC50” value [26]?
The value was 2.1.

And the EC50 [27]?
Its EC50 is > 1000 nM.

What about the EC50 [28] of the same compound?
Its EC50 is 24 nM.

What about the “Ratio EC50” value [29] of the same compound?
The value was 1.

And the “Ratio EC50” value [30]?
The value was 1.3.

And the “Ratio EC50” value [31]?
Its value is 1.9.

What about the “Ratio EC50” value [32] of the same compound?
The value was 1.

What about the “Ratio EC50” value [33] of the same compound?
The value was 5.1.
